Assay results reported in ChEMBL document CHEMBL3046951, “Volatile constituents from the leaves of Callicarpa japonica Thunb. and their antibacterial activities” (2004).

Tests used:
Type in all cases: functional
Listeria monocytogenes [1] = assay: Antimicrobial activity against Listeria monocytogenes ATCC 19111 assessed as growth inhibition rate at 5.32 mg/l after 72 hr by spectrophotometry; details: ATCC 19111, 72 h, read-out: GI
Outline: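 L. monocytogenes was grown at 30 °C in tryptic soy broth, subcultured for 18 h, and exposed to pure volatile compounds (>95% purity). Growth was followed by Bioscreen C optical density every 24 h for 72 h against a 10% Tween 80 control.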

Vibrio parahaemolyticus [2] = assay: Antimicrobial activity against Vibrio parahaemolyticus ATCC 33844 assessed as growth inhibition rate at 5.32 mg/l after 72 hr by spectrophotometry; details: ATCC 33844, 72 h, read-out: GI
Escherichia coli [3] = assay: Antimicrobial activity against Escherichia coli O157:H7 ATCC 43894 assessed as growth inhibition rate at 5.32 mg/l after 72 hr by spectrophotometry; details: O157:H7 ATCC 43894, 72 h, read-out: GI
Staphylococcus aureus [4] = assay: Antimicrobial activity against Staphylococcus aureus ATCC 25923 assessed as growth inhibition rate at 5.32 mg/l after 72 hr by spectrophotometry; details: ATCC 25923, 72 h, read-out: GI
Salmonella typhimurium [5] = assay: Antimicrobial activity against Salmonella enterica subsp. enterica serovar Typhimurium ATCC 14028 assessed as growth inhibition rate at 5.32 mg/l after 72 hr by spectrophotometry; details: ATCC 14028, 72 h, read-out: GI
Bacillus cereus [6] = assay: Antimicrobial activity against Bacillus cereus ATCC 11778 assessed as growth inhibition rate at 5.32 mg/l after 72 hr by spectrophotometry; details: ATCC 11778, 72 h, read-out: GI
Outline: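 Pure volatile compounds (purity >95%; one at 90%) were tested against B. cereus ATCC 11778. The strain was grown at 30 °C in nutrient broth for 24 h, then subcultured for 18 h. Optical density was read in a Bioscreen C every 24 h for 72 h, with 10% Tween 80 as the control.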

Listeria monocytogenes [7] = assay: Antimicrobial activity against Listeria monocytogenes ATCC 19111 assessed as growth inhibition rate at 9.84 mg/l after 72 hr by spectrophotometry; details: ATCC 19111, 72 h, read-out: GI
Outline: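 Pure volatile compounds (>95% purity) tested on Listeria monocytogenes ATCC 19111 in tryptic soy broth at 30 °C. Inoculum: 24 h culture subcultured (0.1 mL into 9.9 mL broth) and grown 18 h. Growth followed by Bioscreen C optical density every 24 h for 72 h against a 10% Tween 80 control.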

Staphylococcus aureus [8] = assay: Antimicrobial activity against Staphylococcus aureus ATCC 25923 assessed as growth inhibition rate at 9.84 mg/l after 72 hr by spectrophotometry; details: ATCC 25923, 72 h, read-out: GI
Vibrio parahaemolyticus [9] = assay: Antimicrobial activity against Vibrio parahaemolyticus ATCC 33844 assessed as growth inhibition rate at 9.84 mg/l after 72 hr by spectrophotometry; details: ATCC 33844, 72 h, read-out: GI
Escherichia coli [10] = assay: Antimicrobial activity against Escherichia coli O157:H7 ATCC 43894 assessed as growth inhibition rate at 9.84 mg/l after 72 hr by spectrophotometry; details: O157:H7 ATCC 43894, 72 h, read-out: GI
Outline: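 Authentic volatiles (>95% purity; 2,4-heptadienal 90%) tested against 18 h subcultures. Growth media: E. coli O157:H7 and S. aureus in tryptic soy broth at 37 °C; L. monocytogenes in tryptic soy broth at 30 °C; V. parahaemolyticus in tryptic soy broth + 3% NaCl at 37 °C; S. typhimurium in nutrient broth at 30 °C. Bioscreen C OD every 24 h for 72 h versus 10% Tween 80 control.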

Salmonella typhimurium [11] = assay: Antimicrobial activity against Salmonella enterica subsp. enterica serovar Typhimurium ATCC 14028 assessed as growth inhibition rate at 9.84 mg/l after 72 hr by spectrophotometry; details: ATCC 14028, 72 h, read-out: GI
Bacillus cereus [12] = assay: Antimicrobial activity against Bacillus cereus ATCC 11778 assessed as growth inhibition rate at 9.84 mg/l after 72 hr by spectrophotometry; details: ATCC 11778, 72 h, read-out: GI
Outline: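 Pure volatile compounds (>95% purity) from the leaf extract were tested against B. cereus grown at 30 °C in nutrient broth from an 18 h subculture. Optical density was read in a Bioscreen C every 24 h over 72 h, and activity was compared with a 10% Tween 80 control.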

SMILES	inhibition of growth at 5.32 µg/mL (Listeria monocytogenes [1]) [%]	inhibition of growth at 5.32 µg/mL (Vibrio parahaemolyticus [2]) [%]	inhibition of growth at 5.32 µg/mL (Escherichia coli [3]) [%]	inhibition of growth at 5.32 µg/mL (Staphylococcus aureus [4]) [%]	inhibition of growth at 5.32 µg/mL (Salmonella typhimurium [5]) [%]	inhibition of growth at 5.32 µg/mL (Bacillus cereus [6]) [%]	inhibition of growth at 9.84 µg/mL (Listeria monocytogenes [7]) [%]	inhibition of growth at 9.84 µg/mL (Staphylococcus aureus [8]) [%]	inhibition of growth at 9.84 µg/mL (Vibrio parahaemolyticus [9]) [%]	inhibition of growth at 9.84 µg/mL (Escherichia coli [10]) [%]	inhibition of growth at 9.84 µg/mL (Salmonella typhimurium [11]) [%]	inhibition of growth at 9.84 µg/mL (Bacillus cereus [12]) [%]
CCCCCC(O)CC (configuration not stated) [3-OCTANOL]	21.5	70.7	8.9	52.6	20.6	43	–	–	–	–	–	–
CCCCCCO [1-HEXANOL]	–	–	–	–	–	–	4.2	6.9	27.1	16.9	23.3	3.6
